High-throughput results as filed in PubChem.
Sampled rows, rich in hits. Any-hit rate of the full collection: about 4.2%.
CTSL1 counter = blocks F. hepatica cathepsin L1 in PFM18AAP counter-screen; recombinant F. hepatica cathepsin L1, Z-Leu-Arg-MCA fluorescence; inhibition, % at 5.96 µM; 300,000 tested, 0.49% active;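 active = inhibition above the mean of all tested compounds plus 3 SD, set per screening campaign, cut at about 17% in these data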;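 also: 0% = plate median of test compound wells and 100% = 1 µM Z-Phe-Ala-diazomethylketone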
AHR act = activators of human aryl hydrocarbon receptor; AHR-responsive luciferase reporter cells, luminescence; P35869; activation, % at 5 µM; AID 2796; 320,000 tested, 2.5% active; in the data active = activation above about 47%;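 also: 0% = vehicle wells and 100% = reference agonist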
GAA850 FXN act = activators of GAA850 frataxin (FXN) promoter; HEK293 lucGAA850 FXN promoter luciferase reporter, 24 h; percent of 10 µM SAHA response; activation, % at 6 µM; 360,000 tested, 0.56% active;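 active = activation above the average of all compounds screened plus 3 SD, cutoff fixed separately per campaign, cut at about 7.5% in these data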;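 also: 0% = DMSO wells and 100% = 10 µM SAHA wells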
HDAC3 inhib = inhibitors of human histone deacetylase 3; 320,000 tested, 0.15% active; inhibition, % at 8.3 µM; O15379; recombinant HDAC3, fluorogenic peptide/trypsin coupled, fluorescence; in the data active = inhibition above about 26%, passing the limit was not always enough
PfM18AAP inh = blocks P. falciparum M18 aspartyl aminopeptidase; inhibition, % at 7.35 µM; AID 1822; 290,000 tested, 1.2% active; recombinant PfM18AAP, H-Glu-NHMec fluorogenic cleavage;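 active = inhibition above the campaign mean inhibition over all tested compounds plus 3 SD, cut at about 28% in these data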;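 also: 0% = plate median of test compound wells and 100% = 2 mM ZnCl2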
SENP1 FRET inh = inhibitors of human SENP1 SUMO protease catalytic domain. Q9P0U3. AID 624204. 360,000 tested, 0.21% active. inhibition, % at 10 µM. recombinant SENP1 catalytic domain, CyPet-SUMO1-YPet FRET cleavage;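 active = inhibition at least 30% at 10 µM, raw YFP signal under a set limit, fluorescence ratio 0.5 to 1.5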;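 also: 0% = enzyme with DMSO and 100% = no enzyme wells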
Target sequence (Q9P0U3 419-644 limits assumed): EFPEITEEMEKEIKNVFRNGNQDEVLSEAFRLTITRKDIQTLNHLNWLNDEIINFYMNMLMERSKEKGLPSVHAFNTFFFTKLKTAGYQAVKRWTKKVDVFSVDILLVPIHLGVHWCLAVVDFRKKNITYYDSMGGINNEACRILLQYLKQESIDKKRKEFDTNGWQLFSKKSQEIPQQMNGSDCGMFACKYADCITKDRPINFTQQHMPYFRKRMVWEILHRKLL
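System: Recombinant human SENP1 catalytic domain, His6-tagged | Incubation: Enzyme reaction for 50 min at room temperature, dark | Medium: Tris pH 8 with BME, BSA, NP40 and catalase | Also added: 25 nM SUMO1 FRET substrate | Compound: 10 µM single point, 0.5% DMSO | Measured by: FRET fluorescence in CFP and YFP emission channels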
AHR act cf = human AHR activation, confirmation | shares compounds with AHR act | human cells, AHR-responsive luciferase reporter, luminescence | activation, % at 9 µM | 2,300 tested, 87% active; in the data active = activation above about 49%;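 also: HepG2 hepatoma cells carrying a DRE-driven firefly luciferase reporter; 0% = vehicle wells and 100% = reference agonist wells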
PXR act counter = counter-screen for AHR activators: human PXR activators | activation, % at 11.6 µM | shares compounds with AHR act | AID 434939 | 2,300 tested, 88% active | cell-based PXR reporter, luciferase luminescence; in the data active = activation above about 11%;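 also: human hepatoma DPX-2 cells expressing full-length human PXR; 0% = DMSO and 100% = reference agonist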
* marks the source's active call; other numbers are inactive results; x = not tested or not shown.

SMILES	CTSL1 counter	AHR act	GAA850 FXN act	HDAC3 inhib	PfM18AAP inh	SENP1 FRET inh	AHR act cf	PXR act counter
O=C(CN1CCOCC1)Nc1nc2ccc([N+](=O)[O-])cc2s1	-1	133*	0	-4	6	-8	91*	x
Clc1cccc(Nc2nc(-c3ccncc3)cs2)c1	2	98*	7	-3	0	1	96*	11*
Clc1ccc2[nH]c(-c3ccccc3)cc2c1	5	115*	2	-1	-4	-1	138*	17*
c1cc(Nc2ncnc3sc4c(c23)CCC4)ccn1	4	0	0	-30	3	-4	x	x
Cc1cc(C(=O)NNC(=O)c2ccc(C)c([N+](=O)[O-])c2)c(C)o1	x	x	0	x	x	2	x	x
Cc1ccn(CC(=O)N2CCCC(N3CCN(c4ccccc4F)CC3)C2)n1 (centres undefined)	x	x	1	x	5	0	x	x
Nc1c(C(=O)O)sc2nc3c(cc12)CCCC3	4	4	-1	-1	-1	-45	x	x
O=C(COc1ccc(Cl)cc1)OCC(=O)N1CCCCCC1	-15	-3	-2	10	-1	7	x	x
Cc1nc(-c2coc3c(CN(C)C)c(O)ccc3c2=O)cs1	1	6	2	-15	-18	-2	x	x
Cc1ccc(C(=O)c2oc3ccccc3c2N)cc1	4	113*	5	-5	5	-26	138*	22*
COC(=O)CCCC[C@@H]1O[C@H](CCc2ccccc2)Cc2[nH]c(=S)[nH]c(=O)c21	x	x	x	x	x	-4	x	x
Cc1ccc(S(=O)(=O)N2CCCCC2)cc1NC(=O)CNc1ccc(C(F)(F)F)cc1	13	0	0	-2	x	1	x	x
Cc1cccc2cc3c(N)c(C(=O)N4CCOCC4)sc3nc12	5	81*	1	7	-59	42*	78*	x
COc1cc(NC(=O)c2ccc(F)cc2)c(OC)cc1Cl	0	86*	1	-7	-2	-2	103*	20*
CNc1sc(C(=O)c2cccs2)c(N)c1-c1nc2ccccc2s1	2	89*	6	6	11	-23	119*	82*
Cc1cccnc1Nc1nc(-c2ccc(F)cc2)cs1	-1	126*	6	2	-2	3	131*	17*
CCOc1ccccc1C(=O)NCC(=O)Nc1ccc2c(c1)OCO2	x	83*	0	3	x	1	100*	102*
Cc1cc(C)c(C#N)c(SCC(=O)c2cccs2)n1	2	165*	2	-8	1	-53	112*	28*
O=C(CSc1ccccc1F)NCC(c1cccs1)N1CCOCC1 (centres undefined)	x	2	1	-3	x	-1	x	x
O=C(NC(=S)Nc1cccc(F)c1)c1cccc([N+](=O)[O-])c1	0	96*	2	8	16	1	40	30*
CCOc1ccc2c(c1)sc(=NC(=O)C1CC1)n2C	-6	92*	5	-7	2	3	71*	37*
N#C/C(=C/c1ccc(-c2ccc([N+](=O)[O-])cc2)o1)c1nnc(N2CCOCC2)n1-c1ccccc1	x	x	2	x	x	-35	x	x
COc1ccc(NC(=O)C2(C)Cc3c(-c4cccc(C(N)=O)c4)ccnc3O2)cc1 (centres undefined)	x	x	-3	x	x	-1	x	x
Cc1ccnc(Nc2nc(-c3ccc(Cl)cc3)cs2)c1	-2	137*	3	-4	2	2	97*	32*
Cc1ccc(NCc2ccccc2OCc2ccccc2F)cc1	-4	106*	2	1	2	1	82*	36*
O=S1(=O)N[C@H](Cc2ccccc2)COc2cccc(N3CCC[C@H]3CO)c21	x	x	x	x	x	-2	x	x
CC(=Nc1ccc(C)cc1)c1sc2ccccc2c1O	7	10	0	14	6	-22	x	x
c1cc(-c2cc3cc4c(cc3cn2)OCO4)cs1	x	118*	4	8	x	0	114*	25*
